Tests used:
[1] = Plasma stability, mouse plasma
[2] = Plasma pharmacokinetics in mice; assay type: in vivo; settings: BALB/c mouse, IV
How it was run: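 Balb/c mice received a single IV or oral-gavage dose, with low-dose isoflurane restraint for gavage. Each mouse gave one time point: 3 mice per point, 10 time points. Blood was taken by cardiac puncture under deep isoflurane anaesthesia, and plasma was assayed for parent compound by validated LC-MS/MS.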

[3] = IV doses 30–60 mg/kg, within 5 min, Male CD1 mice; cited from earlier work

CC(C)C[C@H](NC(=O)[C@H](Cc1ccccc1)NC(=O)CNC(=O)CNC(=O)[C@@H](N)Cc1ccc(O)cc1)C(=O)O [Compound 1, Leu-enkephalin]
remaining at 4 h, 50 μM [1]: > 90% | microsomal degradation (Microsomal stability; in the absence of NADPH): slowly degraded | material metabolized (Microsomal stability; mouse, rat and human NADPH-charged microsomes, 2 h, 0.50 μM): 38–50% | time until completely consumed in plasma [2]: ≤ 5 min

[D-Pen^2,D-Pen^5]-enkephalin [DPDPE]
in vivo antinociceptive activity (hotplate) [3]: demonstrated in vivo antinociceptive activity

Reference: paper PMC6051889 (ACS chemical neuroscience, 2018)
